Blank lines part the entries; values can stand above or below the compound they belong to.
Assays:
[1] = tested on: K-Ras; details: Goebel and colleagues; cited from earlier work
[2] = biological target: T1, K-Ras (G12C) (Homo sapiens, UniProt P01116, G12C); assay: MST binding of labeled nucleotide
[3] = biological target: T2, K-Ras (WT) (Homo sapiens, UniProt P01116); assay: MST binding of labeled nucleotide
[4] = biological target: T3, Rho-A (Homo sapiens, UniProt P61586); assay: SPA with [32P]GTP; type: binding
T3 sequence (P61586 2-181): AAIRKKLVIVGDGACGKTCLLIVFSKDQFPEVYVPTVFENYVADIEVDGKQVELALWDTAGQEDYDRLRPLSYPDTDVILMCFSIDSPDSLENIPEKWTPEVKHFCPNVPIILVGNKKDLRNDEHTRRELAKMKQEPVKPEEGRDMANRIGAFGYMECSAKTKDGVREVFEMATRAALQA
Method in brief: (§1)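 Saturation binding used [32P]GTP (3,000 Ci/mmol) at 2.5 nmol/L–10 µmol/L, with nonspecific signal defined by 800 mmol/L imidazole. Counts were converted to pmol, and Kd and Bmax fitted from bound versus free GTP. Three independent experiments, technical triplicates.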

[5] = biological target: T4, Rac-1 (Homo sapiens, UniProt P63000); assay: MST binding of labeled nucleotide; details: read-out: MST GTP Kd
[6] = tested on: H-Ras; details: Feuerstein and colleagues; cited from earlier work
[7] = biological target: T2, K-Ras (WT); assay: Filtration binding assay with α-[32P]GTP
Method in brief: (§2)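 Nucleotide-free His10-tagged K-Ras (residues 2–185) was expressed in E. coli and purified by Ni affinity and SEC. Varying protein amounts were incubated with α-[32P]GTP (2,594 Ci/mmol; 2.88 nmol/L final) for 5 min at 23°C in 100 µL. Samples were filtered through 0.45-µm MCE membranes, washed with ice-cold GTP-free assay buffer, and dried filters counted for dpm. Kd came from saturation binding and kon from a time course.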

[8] = biological target: T2, K-Ras (WT); assay: SPA with [32P]GTP; type: binding
Method in brief: as §1

[9] = biological target: T5, K-Ras (G12D) (Homo sapiens, UniProt P01116, G12D); assay: SPA with [32P]GTP; type: binding
Method in brief: as §1

[10] = biological target: T5, K-Ras (G12D); assay: Filtration binding assay with α-[32P]GTP
Method in brief: as §2

[11] = biological target: T4, Rac-1; assay: SPA with [32P]GTP; type: binding
Method in brief: as §1

[12] = biological target: T1, K-Ras (G12C); assay: SPA with [32P]GTP; type: binding
Method in brief: as §1

[13] = biological target: T3, Rho-A; assay: MST binding of labeled nucleotide; details: read-out: MST GTP Kd
[14] = biological target: T6, K-Ras (Q61H) (Homo sapiens, UniProt P01116, Q61H); assay: SPA with [32P]GTP; type: binding
Method in brief: as §1

[15] = biological target: T5, K-Ras (G12D); assay: MST binding of labeled nucleotide; details: read-out: MST GTP Kd
[16] = biological target: T6, K-Ras (Q61H); assay: MST binding of labeled nucleotide; details: read-out: MST GTP Kd

Kd ([2]; read-out: MST GDP Kd): 360 ± 34 nM
Kd ([3]; read-out: MST GDP Kd): 394 ± 54 nM
SMILES: Nc1nc2c(ncn2[C@@H]2O[C@H](COP(=O)(O)OP(=O)(O)O)[C@@H](O)[C@H]2O)c(=O)[nH]1 [GDP]
koff [1]: 1.1e-05 s⁻¹
kon [1]: 4.22e+06 M⁻¹ s⁻¹

SPA Bmax (mol:mol) [4]: 1.02 ± 0.02 mol:mol
Kd ([4]; read-out: SPA GTP Kd): 129 ± 12 nM
Kd [5]: 166 ± 10 nM
Filtration assay Bmax (mol:mol) ([7]; K-Ras (WT)): 0.93 ± 0.03 mol:mol
kon by filtration binding assay ([7]; K-Ras, time course study): 2.13e+08 M⁻¹ s⁻¹
Kd ([7]; read-out: Filtration assay GTP Kd, K-Ras (WT), 23°C): 228 ± 26 nM
SPA Bmax (mol:mol) ([8]; K-Ras (WT), molar binding stoichiometry of GTP to protein): 1.00 ± 0.01 mol:mol
kon by SPA ([8]; WT K-Ras): 3.22e+08 M⁻¹ s⁻¹
Kd ([8]; read-out: SPA GTP Kd, K-Ras (WT)): 246 ± 19 nM
SPA Bmax (mol:mol) [9]: 0.97 ± 0.01 mol:mol
Kd ([9]; read-out: SPA GTP Kd): 280 ± 19 nM
kon by filtration binding assay ([10]; G12D K-Ras mutant, time course study): 2.49e+08 M⁻¹ s⁻¹
Filtration assay Bmax (mol:mol) ([10]; K-Ras (G12D)): 0.95 ± 0.02 mol:mol
Kd ([10]; read-out: Filtration assay GTP Kd, K-Ras (G12D), 23°C): 345 ± 25 nM
SPA Bmax (mol:mol) [11]: 1.03 ± 0.02 mol:mol
Kd ([11]; read-out: SPA GTP Kd): 151 ± 14 nM
SPA Bmax (mol:mol) [12]: 0.94 ± 0.02 mol:mol
Kd ([12]; read-out: SPA GTP Kd): 359 ± 35 nM
Kd ([2]; read-out: MST GTP Kd): 207 ± 46 nM
Kd [13]: 130 ± 5 nM
Kd ([3]; read-out: MST GTP Kd, 23°C): 463 ± 23 nM
SPA Bmax (mol:mol) [14]: 0.96 ± 0.02 mol:mol
Kd [15]: 244 ± 12 nM
Kd [16]: 157 ± 21 nM
SMILES: Nc1nc2c(ncn2[C@@H]2O[C@H](COP(=O)(O)OP(=O)(O)OP(=O)(O)O)[C@@H](O)[C@H]2O)c(=O)[nH]1 [GTP]
koff [6]: 8e-05 s⁻¹
kon [6]: 2.9e+06 M⁻¹ s⁻¹

Reference: PMC12757722 (Molecular Cancer Therapeutics, 2025)
